Active and inactive are the calls of the source. No cut-off for these calls is given here.
How the values were obtained:
Histone deacetylase 4 = Histone deacetylase 4 (Homo sapiens, UniProt P56524); test: Inhibition of HDAC4 (unknown origin) at 1 uM incubated for 30 mins in presence of BSA and DTT by fluorescence assay
Summary of the method: (§1)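 Purified HDAC isoforms were tested up to a maximum of 1 μM. IC50 values are averages of duplicate experiments. Disulfide compounds were pretreated with DTT to reduce the disulfide bond.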

[1] = biological target: T1, Protein deacetylase HDAC6 (Homo sapiens, UniProt Q9UBN7); test: Inhibition of HDAC6 (unknown origin) incubated for 30 mins in presence of BSA and DTT by fluorescence assay; summary of the method: as §1
T1 sequence (Q9UBN7 whole entry): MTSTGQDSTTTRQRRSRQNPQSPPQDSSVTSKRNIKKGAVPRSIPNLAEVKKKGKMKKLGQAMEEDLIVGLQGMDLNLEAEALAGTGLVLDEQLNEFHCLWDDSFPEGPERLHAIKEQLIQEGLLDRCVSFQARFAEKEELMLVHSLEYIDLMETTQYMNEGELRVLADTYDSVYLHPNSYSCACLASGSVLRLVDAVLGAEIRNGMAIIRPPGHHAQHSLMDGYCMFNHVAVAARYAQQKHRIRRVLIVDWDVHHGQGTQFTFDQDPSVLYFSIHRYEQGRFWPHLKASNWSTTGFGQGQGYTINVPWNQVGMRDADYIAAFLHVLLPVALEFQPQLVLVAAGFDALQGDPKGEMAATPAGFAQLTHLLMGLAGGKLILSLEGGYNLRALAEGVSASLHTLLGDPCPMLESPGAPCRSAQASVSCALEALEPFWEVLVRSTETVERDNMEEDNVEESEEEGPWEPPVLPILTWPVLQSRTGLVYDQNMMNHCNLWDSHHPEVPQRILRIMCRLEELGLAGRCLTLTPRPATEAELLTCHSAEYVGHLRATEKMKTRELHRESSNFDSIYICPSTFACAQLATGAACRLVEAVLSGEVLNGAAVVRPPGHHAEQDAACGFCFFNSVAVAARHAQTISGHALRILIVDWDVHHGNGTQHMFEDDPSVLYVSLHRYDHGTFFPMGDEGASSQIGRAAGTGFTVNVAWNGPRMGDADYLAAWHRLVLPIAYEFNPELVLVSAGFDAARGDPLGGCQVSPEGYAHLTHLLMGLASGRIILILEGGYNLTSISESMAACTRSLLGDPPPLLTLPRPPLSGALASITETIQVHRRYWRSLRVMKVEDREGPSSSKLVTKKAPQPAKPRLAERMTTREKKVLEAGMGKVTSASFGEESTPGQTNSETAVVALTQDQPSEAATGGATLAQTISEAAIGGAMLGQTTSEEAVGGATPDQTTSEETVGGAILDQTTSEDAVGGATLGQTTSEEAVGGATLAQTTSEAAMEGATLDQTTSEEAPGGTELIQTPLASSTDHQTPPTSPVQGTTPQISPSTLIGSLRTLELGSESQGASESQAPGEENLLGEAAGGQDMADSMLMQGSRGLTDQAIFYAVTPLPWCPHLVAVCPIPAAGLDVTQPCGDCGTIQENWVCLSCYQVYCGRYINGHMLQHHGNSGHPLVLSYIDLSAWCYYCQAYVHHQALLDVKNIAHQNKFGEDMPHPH

Histone deacetylase 1 = Histone deacetylase 1 (Homo sapiens, UniProt Q13547); test: Inhibition of HDAC1 (unknown origin) incubated for 30 mins in presence of BSA and DTT by fluorescence assay
Histone deacetylase 1, sequence (Q13547 whole entry): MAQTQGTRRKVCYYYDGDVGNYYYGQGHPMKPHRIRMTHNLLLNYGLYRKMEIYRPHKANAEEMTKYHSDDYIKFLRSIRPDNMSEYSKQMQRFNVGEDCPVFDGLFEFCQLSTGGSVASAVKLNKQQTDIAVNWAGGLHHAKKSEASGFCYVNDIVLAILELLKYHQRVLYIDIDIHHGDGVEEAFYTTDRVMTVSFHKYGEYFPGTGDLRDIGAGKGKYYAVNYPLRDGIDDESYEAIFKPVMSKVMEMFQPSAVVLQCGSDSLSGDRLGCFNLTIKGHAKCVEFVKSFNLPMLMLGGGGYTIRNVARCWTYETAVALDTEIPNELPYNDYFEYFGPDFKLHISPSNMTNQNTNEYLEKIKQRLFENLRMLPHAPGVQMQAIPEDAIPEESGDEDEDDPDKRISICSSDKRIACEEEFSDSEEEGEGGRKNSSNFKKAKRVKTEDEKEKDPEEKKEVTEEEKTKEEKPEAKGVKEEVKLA

[2] = biological target: T2, Polyamine deacetylase HDAC10 (Homo sapiens, UniProt Q969S8); test: Inhibition of HDAC10 (unknown origin) incubated for 30 mins in presence of BSA and DTT by fluorescence assay; summary of the method: as §1
T2 sequence (Q969S8 whole entry): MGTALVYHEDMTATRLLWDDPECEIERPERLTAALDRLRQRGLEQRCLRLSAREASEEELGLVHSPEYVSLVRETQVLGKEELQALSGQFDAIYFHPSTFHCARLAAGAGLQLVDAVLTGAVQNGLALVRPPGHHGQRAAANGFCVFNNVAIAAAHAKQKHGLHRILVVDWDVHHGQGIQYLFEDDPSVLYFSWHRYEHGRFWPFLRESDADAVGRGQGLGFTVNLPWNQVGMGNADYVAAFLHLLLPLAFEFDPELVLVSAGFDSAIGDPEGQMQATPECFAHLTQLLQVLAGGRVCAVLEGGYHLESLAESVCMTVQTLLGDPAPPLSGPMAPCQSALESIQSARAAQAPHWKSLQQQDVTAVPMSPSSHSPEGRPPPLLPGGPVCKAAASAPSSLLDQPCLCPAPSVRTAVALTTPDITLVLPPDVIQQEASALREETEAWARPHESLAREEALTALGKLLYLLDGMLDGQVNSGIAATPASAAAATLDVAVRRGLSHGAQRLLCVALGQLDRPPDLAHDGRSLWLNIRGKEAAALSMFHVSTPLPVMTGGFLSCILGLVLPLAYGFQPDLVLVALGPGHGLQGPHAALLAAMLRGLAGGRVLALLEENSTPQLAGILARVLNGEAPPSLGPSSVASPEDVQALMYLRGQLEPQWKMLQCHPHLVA

HCT-116 [3] = test: In vivo inhibition of HDAC in tumor of human HCT116 cells xenografted nu/nu mouse assessed as increase in histone hyperacetylation at 10 mg/kg, ip after 4 to 12 hrs by immunoblotting method; format: functional, organism-based; set-up: dose 10 mg/kg
Summary of the method: (§2)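 Mice bearing HCT116 xenografts were dosed intraperitoneally at 10 or 50 mg/kg, or orally at 50 mg/kg. Tumors were excised at 4, 12 and 24 h. Histone hyperacetylation in the tumors was assessed by immunoblot, n = 2.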

HCT-116 [4] = test: In vivo inhibition of HDAC in tumor of human HCT116 cells xenografted nu/nu mouse assessed as increase in histone hyperacetylation at 50 mg/kg, po after 4 to 12 hrs by immunoblotting method; format: functional, organism-based; set-up: dose 50 mg/kg; summary of the method: as §2
Serum = test: Drug metabolism in mouse serum assessed as largazole thiol formation after 0.25 to 1440 mins by HPLC-MS method; format: ADME, cell-free
[5] = Drug metabolism in tumor of human HCT116 cells xenografted nu/nu mouse assessed as time for maximum largazole thiol level at 10 mg/kg, ip by HPLC-MS method; format: ADME, organism-based, Neoplasm, HCT-116; set-up: dose 10 mg/kg, route intraperitoneal; conditions: in vivo
[6] = Drug metabolism in tumor of human HCT116 cells xenografted nu/nu mouse assessed as time for maximum largazole thiol level at 50 mg/kg, ip by HPLC-MS method; format: ADME, organism-based, Neoplasm, HCT-116; set-up: dose 50 mg/kg, route intraperitoneal; conditions: in vivo
[7] = Drug metabolism in human HCT116 cells protein lysate solution assessed as largazole thiol formation at 25 ug/mL after 1 hr by HPLC-MS method; format: ADME, cell-based; conditions: hct-116, 1 h
HCT-116 [8] = test: In vivo inhibition of HDAC in tumor of human HCT116 cells xenografted nu/nu mouse assessed as increase in histone hyperacetylation at 50 mg/kg, ip after 12 hrs by immunoblotting method; format: functional, organism-based; set-up: dose 50 mg/kg; summary of the method: as §2
[9] = Drug metabolism in tumor of human HCT116 cells xenografted nu/nu mouse assessed largazole thiol formation at 50 mg/kg, po by HPLC-MS method; conditions: in vivo

Histone deacetylase 4, sequence (P56524 whole entry, canonical isoform): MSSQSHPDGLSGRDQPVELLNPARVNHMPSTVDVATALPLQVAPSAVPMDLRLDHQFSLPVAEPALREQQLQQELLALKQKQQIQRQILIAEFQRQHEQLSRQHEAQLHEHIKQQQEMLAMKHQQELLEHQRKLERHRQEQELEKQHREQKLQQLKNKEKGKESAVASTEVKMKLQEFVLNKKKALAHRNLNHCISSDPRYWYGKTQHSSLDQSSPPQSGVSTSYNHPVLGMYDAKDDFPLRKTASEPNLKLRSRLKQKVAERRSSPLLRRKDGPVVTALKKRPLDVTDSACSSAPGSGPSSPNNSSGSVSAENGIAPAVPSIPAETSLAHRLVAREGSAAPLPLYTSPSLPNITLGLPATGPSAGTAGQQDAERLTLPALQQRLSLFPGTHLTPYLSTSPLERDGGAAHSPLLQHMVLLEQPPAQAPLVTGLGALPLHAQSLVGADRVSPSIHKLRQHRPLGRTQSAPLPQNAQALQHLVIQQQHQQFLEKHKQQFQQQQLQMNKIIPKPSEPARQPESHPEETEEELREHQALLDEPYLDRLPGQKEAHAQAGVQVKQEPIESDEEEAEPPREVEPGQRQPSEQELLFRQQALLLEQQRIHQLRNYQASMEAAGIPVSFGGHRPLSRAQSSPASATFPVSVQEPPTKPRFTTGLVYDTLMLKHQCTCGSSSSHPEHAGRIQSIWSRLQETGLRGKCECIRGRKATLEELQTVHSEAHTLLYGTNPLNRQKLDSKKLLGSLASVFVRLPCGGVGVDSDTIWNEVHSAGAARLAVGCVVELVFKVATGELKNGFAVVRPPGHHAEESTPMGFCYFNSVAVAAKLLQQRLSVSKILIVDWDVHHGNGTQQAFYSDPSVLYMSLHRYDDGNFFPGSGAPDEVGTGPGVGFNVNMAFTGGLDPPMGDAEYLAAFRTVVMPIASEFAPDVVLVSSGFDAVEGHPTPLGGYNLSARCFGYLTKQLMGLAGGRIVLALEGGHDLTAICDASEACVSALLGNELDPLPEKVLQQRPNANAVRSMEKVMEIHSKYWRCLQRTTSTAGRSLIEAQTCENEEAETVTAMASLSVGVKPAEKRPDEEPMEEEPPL

| SMILES | inhibition (Histone deacetylase 4) | IC50 [1] | IC50 (Histone deacetylase 1) | IC50 [2] | inhibition (HCT-116 [3]) | inhibition (HCT-116 [4]) | Drug metabolism (Serum) | Tmax [5] | Tmax [6] | Drug metabolism [7] | inhibition (HCT-116 [8]) | Drug metabolism [9] |
| --- | --- | --- | --- | --- | --- | --- | --- | --- | --- | --- | --- | --- |
| CC(C)[C@@H]1NC(=O)[C@]2(C)CSC(=N2)c2csc(n2)CNC(=O)C[C@@H](/C=C/CCSSCC/C=C/[C@@H]2CC(=O)NCc3nc(cs3)C3=N[C@@](C)(CS3)C(=O)N[C@@H](C(C)C)C(=O)O2)OC1=O | < 20% | 61 nM | 0.3 nM | 0.2 nM | Active | inactive | metabolite_notdetected | 4 h | 4 h | metabolite_detected | inactive | metabolite_notdetected |
| CC(C)[C@@H]1NC(=O)[C@]2(C)CSC(=N2)c2csc(n2)CNC(=O)C[C@@H](/C=C/CCSSC[C@H](NC(=O)OC(C)(C)C)C(=O)OC(C)(C)C)OC1=O | < 20% | 135 nM | 0.4 nM | 0.5 nM | – | – | – | – | – | – | – | – |
